The subject of the data set is MS2 coat protein. Briefly: apparent Kd, MS2 coat protein; higher = weaker binding; RNA-MaP array; FMN 200 µM where present. A digest of the protocol: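 Green signal from SNAP-549-labelled MS2 coat protein was normalised to red-channel RNA signal and to the median Fmax of control clusters. The protein was titrated from 0.7 or 1.5 nM, doubling to 3 µM, without and then with constant ligand, over designs transcribed by stalled E. coli RNA polymerase on Illumina sequencing-chip clusters, in 100 mM Tris-HCl pH 7.5, 80 mM KCl, 4 mM MgCl2, BSA, DTT, yeast tRNA and Tween-20. The apparent Kd is the median of filtered per-cluster binding-curve fits.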

Where [1] appears, read: designed as: ON switch for flavin mononucleotide, no ligand.
[2] abbreviates: ligand present: flavin mononucleotide, designed as: ON switch for flavin mononucleotide.
Where [3] appears, read: designed as: OFF switch for flavin mononucleotide, no ligand.
[4] abbreviates: ligand present: flavin mononucleotide, designed as: OFF switch for flavin mononucleotide.

“UGGUACAUGGGAGGAUAUCCUCACAUGAGGAUCACCCAUGUAAAGAAUUAUAAGCCGAAAGGCAUGGAGAAGGCCCAUGUACCU”: the “apparent Kd” value under setting [1] was 0.0876 µM and the “apparent Kd” value under setting [2] was 0.0162 µM.

For the sequence “AGACCCAUGACAUGAGAUGACAUGAGGAUCACCCAUGUUUACGAGGAUAUGUUGAUGAAACAUCAACAGAAGGUGUAAUGGGCU”, the “apparent Kd” value is 0.0212 µM under setting [3] and 0.0289 µM under setting [4]. The corresponding values for “CGUGUACGAGGAUAUAGAUUGGAUGACAUGAGGAUCACCCAUGUGAUCGAUCUAUUUGGUUUAGAAGGUGUACAUG” are 0.0134 µM and 0.0142 µM. The corresponding values for “GGUGGACAUGAGGAUCACCCAUGUGAGGAUAUCGGCUGGUACGUGUUGGCUGGCAUCUCGAGAAGGCACAUCGU” are 0.0562 µM and 0.135 µM. Take “AAAUAACAUGAGGAUCACCCAUGUCCGCGCCAUCAAGGAUAUGGGUGCCGGCUAGGUCAGCUAGAAGGUGGUGGUG”: the “apparent Kd” value was found to be 0.0288 µM under setting [1] and 0.0345 µM under setting [2]. Turning to “ACUCGGAGCUGGCGACAGAAGACAUGAGGAUCACCCAUGUAGAGAAGGAGCCCUGGGACCGGUGGCUAGGAUAUUUACAUCGGU”, the “apparent Kd” value by setting is: under setting [3], 0.0069 µM; under setting [4], 0.0123 µM.

As for “AUGAGGUUAGGAUAUACAUGAGGAUCACCCAUGUUGAAAGGUUAGGUAGGCGGAGCUGGUAGAAGGAACGGAGC”, the “apparent Kd” value reads like this: under setting [3], 0.0397 µM; under setting [4], 0.0318 µM. For “GUAGCUAUCGGAGGAUAUUCAUGAUACAUGAGGAUCACCCAUGUUAAAGUGGGAGAAGGCCGAUAGCUACAAGAGCGAAAGCUC”, the “apparent Kd” value amounted to 0.0448 µM under setting [1] and 0.00687 µM under setting [2]. For “CAAUUUAUUACAGGAUAUACAAUACAAUGAUUAGUAGAAGGGUAUAAUACAUGAGGAUCACCCAUGUCAUGUGUCAUAAUAACC”, the “apparent Kd” value is, setting by setting: under setting [3], 0.0358 µM; under setting [4], 0.0239 µM. The corresponding values for “ACCUUACAUGAGGAUCACCCAUGUCAGGAUAUCUCGGGCGGCUGAGGACCAGCCGCCCAGAGAAGGGACGAGGA” are 0.0147 µM and 0.0153 µM. “GGUUGGCGAGGAUAUACAUGAGGAUCACCCAUGUGGUCCUGUGGCUGAUCUUGCCUUUGUAGAAGGCGCAAAUC”: the “apparent Kd” value is, setting by setting: under setting [3], 0.0185 µM; under setting [4], 0.0378 µM. Consider “GGUAGACAUGAGGAUCACCCAUGUGAGGAUAUCGUCAUAGAUGCAAAAGCAUCUAUGACGAGAAGGUACAUGCC”, for which the “apparent Kd” value is 0.0331 µM under setting [3] and 0.0343 µM under setting [4]. The corresponding values for “CCGGAAAUAGAGGAUAUCGUAUCGGAUACGAUACGAGAAGGCUGUACAUGAGGAUCACCCAUGUGUCCUACCGG” are 0.0112 µM and 0.0215 µM. On to “AAGUCGUGAGGAUAUACAUGCAUAUACAUUUAUGUAAAACUACAUGAGGAUCACCCAUGUAGAAGGCACGAAUA”, for which the “apparent Kd” value by setting is: under setting [3], 0.0176 µM; under setting [4], 0.0161 µM. As for “AAUAUACAUGAGGAUCACCCAUGUUUUGGUGCAUGAGGAUAUAAAAACAAUUACAUAAAGUUAGAAGGCAUGAAUA”, the “apparent Kd” value was determined as 0.0549 µM under setting [1] and 0.0479 µM under setting [2]. As for “CGCUCUAUAUAUUUGGCAAGAAUCAGAAGGCGUUACAUGAGGAUCACCCAUGUUUUGUAUAGUAACGAGGAUAUGAUAUGAGCG”, the “apparent Kd” value by setting is: under setting [3], 0.0133 µM; under setting [4], 0.0134 µM. On to “UGGUACUAGGGAGGAUAUGGGAAGAUACAUGAGGAUCACCCAUGUUUAAGAAUGCCGAGAGGCAACUAGAAGGCCCUUGUACCU”, for which the “apparent Kd” value is, setting by setting: under setting [1], 0.444 µM; under setting [2], 0.0193 µM.

With “AUAUUAAGUGUGAGGAUAUGCUGGUCCUUGGAUCAGCAGAAGGCACAUGAGGAUCACCCAUGUAAUAUAUUUAA”, the “apparent Kd” value came out at 0.102 µM under setting [3] and 0.306 µM under setting [4]. With “AGGAGGUUAGGAUAUGCUGCUCGUCACUUGCGUGAUGAGUAGCAGAAGGGACAUGAGGAUCACCCAUGUAAAAA”, the “apparent Kd” value runs as follows: under setting [3], 0.0485 µM; under setting [4], 0.0281 µM. The corresponding values for “UAGCCUGUAGGAGUGGAAGCCGGUAGAAGGCAGCAUUGAUGGACCGACAUGAGGAUCACCCAUGUUGAGGAUAUACCGGGCACU” are 0.0393 µM and 0.247 µM. The corresponding values for “UCGGCCGCCGUGAGGAUAUGCCCGCGCGCCCGCGGGCAGAAGGCACAUGAGGAUCACCCAUGUCCCGCGGCACU” are 0.0154 µM and 0.0274 µM. The corresponding values for “CCGUCAAUCGAGAAGGGCCUAUGUGCUACAUCGGCAGGAUAUCGACAUGAGGAUCACCCAUGUUGGCGAUCCUUUUUGGCGGAC” are 0.156 µM and 0.0241 µM. On to “CAGCCCUGAGGAUAUCCCUACUUGUACAUGAGGAUCACCCAUGUCCUCCUCCGGGCUUCGGGAGAAGGCAGGUCUC”, for which, under setting [3], the “apparent Kd” value worked out at 0.0158 µM. Consider “UAUAUAUAGUAAGGAUAUAUAUUUUUUUUUUAAAUAGAAGGUACAGACAUGAGGAUCACCCAUGUUAUAAUAUGGACAUGUGGA”, for which the “apparent Kd” value was determined as 0.099 µM under setting [3] and 0.136 µM under setting [4]. On to “UUGGAGUACGUAGGAUAUGUAGGAUAUUCCUACAUGAGGAUCACCCAUGUAUGAAUGGAAGAAGGACAGAAGGACGUGCUCCAU”, for which the “apparent Kd” value is 0.0198 µM under setting [1] and 0.0139 µM under setting [2]. For “CGAAGUCCGUAGAAGGGUGACAUGAGGAUCACCCAUGUGCGAGCGGAGGGAGUCAUCGGCUCGCCACAGGAUAUACGGAGCACG”, the “apparent Kd” value is, setting by setting: under setting [1], 0.0581 µM; under setting [2], 0.0492 µM.

As to “CGCUCACAUGAGGAUCACCCAUGUCCUAGGAGGUCAGGAUAUAGCCCGCAUCCGCUGCGGCUAGAAGGGACAGCUG”, the “apparent Kd” value was 0.203 µM under setting [1] and 0.0686 µM under setting [2]. The corresponding values for “CAGCGCUGUCGAGAGGAUAUGCGGUGAUGGACAUGAGGAUCACCCAUGUUAGCGAUAGUAUUACGGUAGAAGGCUCUACAGCUGC” are 0.0922 µM and 0.0167 µM. The corresponding values for “GCCAUCGCAUGAGGAUAUGCUCCGGUUUCCGGAGCAGAAGGCAUGUCAUAAGACAUGAGGAUCACCCAUGUAGCUAAGAUGGCA” are 0.307 µM and 0.0119 µM. The corresponding values for “UGGGUGGUCCGAGGAUAUGUCACAUGAGGAUCACCCAUGUAAAACCAAGAGACAGAAGGCGGACAUAGACGCCCAAUUGCGCUC” are 0.0307 µM and 0.00503 µM. For the sequence “UACAGCGUAGAUAAUAAUGAUUACAUGAGGAUCACCCAUGUAUAGGAUAUGCAGUGGAAUACACUGCAGAAGGAUACAUCGCUG”, the “apparent Kd” value runs as follows: under setting [3], 0.017 µM; under setting [4], 0.037 µM. The corresponding values for “UUAAAUUAGUAGAAGGACGGUGAGUAAGAAGUCGUAGGAUAUACAUAAGACAUGAGGAUCACCCAUGUAAGUUUGUUGGGUAUG” are 0.0441 µM and 0.0384 µM. The corresponding values for “UAUAUAUAGUAAGGAUAUGUAUAUAGUUUAUAAACAGAAGGUACUGACAUGAGGAUCACCCAUGUUUUAGUGUGGGCAUGUAGA” are 0.0779 µM and 0.0995 µM. On to “UUGGACGUCGUAGGAUCUGUAGGAUAUUCCUACAUGAGGAUCACCCAUGUUGACAUGGAAGAAGGACAGAAGGACGAUGUCCAU”, for which the “apparent Kd” value worked out at 0.00635 µM under setting [1] and 0.0037 µM under setting [2]. Regarding “AAACAUGUCCGAGGAUAUCUGGAAACAUUUUCAAGAGAAGGCGGACAUGAGGAUCACCCAUGUCUCUCCUCAUCAAAUCCAAGC”, the “apparent Kd” value is, setting by setting: under setting [3], 0.0082 µM; under setting [4], 0.0449 µM. The corresponding values for “GUCAGCUCGUGAGGAUAUACAACACUGCUUCGGCCGUGUAUUAAGAUCACAUGAGGAUCACCCAUGUAGAAGGCACGAGCUGAU” are 0.0136 µM and 0.228 µM. For the sequence “UAGUGAUUGCAAGGAUAUGCUUAUGUUUAAUUUUUUUUAAUAUCUAACAUGAGGAUCACCCAUGUGCAGAAGGUGCUUGAUUUG”, the “apparent Kd” value is 0.0661 µM under setting [1] and 0.0587 µM under setting [2]. As to “UGGAUCAUCGGAGGAUAUCAUGUAGAUACAUGAGGAUCACCCAUGUCGAUGGAGACAUCGGAGAUUGAGAAGGCCGAUGAUCCU”, the “apparent Kd” value amounted to 0.543 µM under setting [1] and 0.0309 µM under setting [2]. For the sequence “ACUAAACGAGGAUAUACUGACAGGCCUCAGGCAUACAUCAAACAUGAGGAUCACCCAUGUAGAAGGCGUAAACU”, the “apparent Kd” value is, setting by setting: under setting [3], 0.0328 µM; under setting [4], 0.0328 µM. In the case of “GUGACGAAUGUAGGAUAUGCUGACCAAUGGUCAGCAGAAGGACAUGAGGAUCACCCAUGUCAUCCUUAUAAUAAAUAACGUCAC”, the “apparent Kd” value was determined as 0.0134 µM under setting [3] and 0.0181 µM under setting [4].

Take “UAUUCUAGAUAGGAUAUACUUUUUUUUUUUUUCGUAGAAGGAUCUACAUGAGGAUCACCCAUGUUUUCAGCAGU”: the “apparent Kd” value amounted to 0.0445 µM under setting [3] and 0.0384 µM under setting [4]. Turning to “ACAUGAGGAUCACCCAUGUUGAUAGUAGAAGGGACAGAGAAGAAGAAACAUGAGGAUCACCCAUGUCAGGAUAUGCGAAUUGGA”, the “apparent Kd” value by setting is: under setting [1], 0.0364 µM; under setting [2], 0.0336 µM. The corresponding values for “GUGGCAUACCGAGGAUAUUCAUAUAAUAAAUAAACAUGAGGAUCACCCAUGUGGCGAAAGCCUUGGGAGAAGGCGGAAUGCUAC” are 0.574 µM and 0.0382 µM. Turning to “GGGCGACAUGAGGAUCACCCAUGUAACCAAAACGAAGGAUAUGGGCCUGAACGUCCAGGACUAGAAGGUCGGAAAC”, the “apparent Kd” value is 0.022 µM under setting [1] and 0.018 µM under setting [2]. The corresponding values for “CUGUCGAUAUCAGGAUAUCGAUUAACUACAUGAGGAUCACCCAUGUUGACAUGGAAUAUAACUUGCGAGAAGGGAUAACGAUAG” are 0.0234 µM and 0.0138 µM. Regarding “CUGGGCGGAGGAUAUACAGGUUGGGCAUAAGUUCGGCUGGGACAUGAGGAUCACCCAUGUAGAAGGUUGUUUAG”, the “apparent Kd” value is, setting by setting: under setting [3], 0.0253 µM; under setting [4], 0.0232 µM. For the sequence “GUAGCAUACCGAGGAUAUUCAUACCGGAAACGGACAUGAGGAUCACCCAUGUAGCGAAAGCUUUGGGAGAAGGCGGAAUGCUAC”, the “apparent Kd” value came out at 0.905 µM under setting [1] and 0.0339 µM under setting [2]. The corresponding values for “UUCAUCGAUGAAGGAUAUCUAUGUCCAACAUGAGGAUCACCCAUGUUGAGGAUUACCUAUGUGUAGGAGAAGGUCAAUAUGACU” are 0.00703 µM and 0.00639 µM.

As usually defined, the apparent Kd is the concentration giving half-maximal binding under the conditions of the assay.

For the origin of these results see the EternaBench riboswitch data.
